Results on 12 molecules are retold here after ChEMBL document CHEMBL1938355, “Antimycobacterial activities of 5-alkyl (or halo)-3'-substituted pyrimidine nucleoside analogs” (Bioorg Med Chem Lett, 2012).

Values after ≈ are worked out from the molar mass of the structure shown. Active and inactive are the calls of the source. The calls are words filed in the database; no cut-off is given here.

For experiment [1], the system named is Mycobacterium tuberculosis. Briefly: Antimycobacterial activity against Mycobacterium bovis BCG assessed as growth inhibition at 0.5 to 100 ug/ml by microplate alamar blue assay. It is filed as functional, organism-based. The note with it: variant bovis BCG. Put shortly: (§1)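 Strains obtained from ATCC. Tested by microplate alamar blue assay. Compounds made up as 10 mg/mL DMSO stocks, then serially diluted in 7H9GC medium. Final test concentrations were 100, 50, 25, 10, 5, 1 and 0.5, each in triplicate. Experiments were run twice, and mean percent growth inhibition is reported.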
On the technique in general: Alamar Blue is a resazurin reagent that responds to reducing activity.

Experiment [2] has as its system Mycobacterium tuberculosis. Briefly: Antimycobacterial activity against Mycobacterium bovis BCG assessed as growth inhibition at 100 ug/ml by microplate alamar blue assay. Format: functional. Conditions: variant bovis BCG, read-out: GI. The gist of the method:
as §1

In experiment [3] the test system is Mycobacterium tuberculosis. Nature of the experiment: Antimycobacterial activity against Mycobacterium bovis BCG by microplate alamar blue assay. Format: functional. Conditions: variant bovis BCG.
In experiment [4] the test system is Mycobacterium tuberculosis. Nature of the experiment: Antimycobacterial activity against Mycobacterium bovis BCG assessed as growth inhibition at 1 ug/ml by microplate alamar blue assay. Format: functional. Conditions: variant bovis BCG, read-out: GI. The gist of the method:
as §1

For experiment [5], the system named is Mycobacterium tuberculosis. Nature of the experiment: Antimycobacterial activity against Mycobacterium bovis BCG assessed as growth inhibition at 10 ug/ml by microplate alamar blue assay. It is filed as functional. The note with it: variant bovis BCG, read-out: GI. The gist of the method: as §1
Experiment [6] relates to Mycobacterium tuberculosis. Briefly: Antimycobacterial activity against Mycobacterium bovis BCG assessed as growth inhibition at 50 ug/ml by microplate alamar blue assay. It is filed as functional. The note with it: variant bovis BCG, read-out: GI. Put shortly: as §1
Experiment [7] has as its system Mycobacterium tuberculosis. Nature of the experiment: Antimycobacterial activity against Mycobacterium bovis BCG assessed as growth inhibition at 0.5 ug/ml by microplate alamar blue assay. Format: functional. The note with it: variant bovis BCG, read-out: GI. The gist of the method: as §1

Take `O=c1[nH]c(=O)n([C@H]2C[C@H](F)[C@@H](CO)O2)cc1C(F)(F)F`: the “growth inhibition (GI)” value in experiment [1] is “inactive”.

As for `CCc1cn([C@H]2CC[C@@H](CO)O2)c(=O)[nH]c1=O`, in experiment [1], the “growth inhibition (GI)” value was “inactive”.

`CCc1cn([C@H]2C[C@H](F)[C@@H](CO)O2)c(=O)[nH]c1=O`: in experiment [2], the inhibition of growth at 100 µg/mL is 40%.

The term MIC50 denotes the lowest concentration that inhibits either 50% of growth or 50% of the strains tested, depending on the study. Lower therefore signals greater potency. `N[C@@H]1CONC1=O` [CYCLOSERINE]: in experiment [3], the MIC50 amounted to 1 µg/mL (≈ 9.79 µM). Also, the inhibition of growth at 1 µg/mL in experiment [4] came out at 50%. The inhibition of growth at 10 µg/mL in experiment [5] amounted to 100%. Further, the inhibition of growth at 100 µg/mL in experiment [2] is 100%. Further, in experiment [6], the inhibition of growth at 50 µg/mL came out at 100%.

As for `CO[C@H]1/C=C/O[C@@]2(C)Oc3c(C)c(O)c4c(O)c(c(/C=N/N5CCN(C)CC5)c(O)c4c3C2=O)NC(=O)/C(C)=C\C=C\[C@H](C)[C@H](O)[C@@H](C)[C@@H](O)[C@@H](C)[C@H](OC(C)=O)[C@@H]1C` [RIFAMPIN], the inhibition of growth at 0.5 µg/mL in experiment [7] was 100%.

Turning to `[N-]=[N+]=N[C@H]1C[C@H](n2cc(Br)c(=O)[nH]c2=O)O[C@@H]1CO`, the inhibition of growth at 100 µg/mL in experiment [2] amounted to 50%.

For `CCc1cn([C@H]2C[C@@H](O)[C@@H](CO)O2)c(=O)[nH]c1=O`, the “growth inhibition (GI)” value in experiment [1] is “inactive”.

As for `Cc1cn([C@H]2C[C@H](N)[C@@H](CO)O2)c(=O)[nH]c1=O` [3-AMINO- 3-DEOXYTHYMIDINE], the inhibition of growth at 100 µg/mL in experiment [2] came to 50%.

With `[N-]=[N+]=N[C@H]1C[C@H](n2cc(Cl)c(=O)[nH]c2=O)O[C@@H]1CO`, the inhibition of growth at 100 µg/mL in experiment [2] came to 50%.

For `CCc1cn([C@H]2C[C@H](I)[C@@H](CO)O2)c(=O)[nH]c1=O`, the “growth inhibition (GI)” value in experiment [1] was “inactive”.

As for `[N-]=[N+]=N[C@H]1C[C@H](n2cc(F)c(=O)[nH]c2=O)O[C@@H]1CO`, the “growth inhibition (GI)” value in experiment [1] was “inactive”.

Turning to `CCc1cn([C@H]2C[C@H](N=[N+]=[N-])[C@@H](CO)O2)c(=O)[nH]c1=O`, the MIC50 in experiment [3] was 1 µg/mL (≈ 3.56 µM). Further, the inhibition of growth at 1 µg/mL in experiment [4] is 50%. In addition, in experiment [5], the inhibition of growth at 10 µg/mL came out at 85%. Further, in experiment [2], the inhibition of growth at 100 µg/mL came out at 95%. Further, the inhibition of growth at 50 µg/mL in experiment [6] came to 95%.
